# Experimental data: ChEMBL document CHEMBL1141362, “Synthesis and solid-phase purification of anthranilic sulfonamides as CCK-2 ligands” (Bioorg Med Chem Lett, 2007)
# What was measured:
# [1] = Metabolic stability in human liver microsomes after 30 mins; assay type: ADME, Microsome; conditions: read-out: Stability
# Summary of the method: (§1)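 Compound incubated with human or rat liver microsomes to assess stability toward CYP450 oxidation. The read-out is percent of parent compound remaining after 30 min.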
# [2] = Metabolic stability in rat liver microsomes after 30 mins; assay type: ADME, Microsome; conditions: read-out: Stability; summary of the method: as §1
# [3] = target: T1, Gastrin/cholecystokinin type B receptor (Homo sapiens, UniProt P32239); assay: Displacement of [125I]CCK-8S from CCK2 receptor
# T1 sequence (P32239 whole entry): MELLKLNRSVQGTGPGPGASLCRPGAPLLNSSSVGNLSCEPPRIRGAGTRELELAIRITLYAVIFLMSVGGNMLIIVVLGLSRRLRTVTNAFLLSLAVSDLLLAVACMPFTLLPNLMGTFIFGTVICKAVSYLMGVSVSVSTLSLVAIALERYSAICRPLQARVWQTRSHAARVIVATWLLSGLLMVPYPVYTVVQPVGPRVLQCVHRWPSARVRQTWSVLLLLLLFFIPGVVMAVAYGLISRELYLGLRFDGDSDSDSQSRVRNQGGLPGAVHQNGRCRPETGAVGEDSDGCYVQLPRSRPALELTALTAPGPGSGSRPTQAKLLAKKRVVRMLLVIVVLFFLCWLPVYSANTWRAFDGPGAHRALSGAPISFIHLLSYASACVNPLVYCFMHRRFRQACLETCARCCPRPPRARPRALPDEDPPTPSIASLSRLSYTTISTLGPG
# Summary of the method: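 Apparent antagonist equilibrium dissociation constant, reported as its negative logarithm, derived by the Cheng–Prusoff method from the concentration displacing 50% of 125I-CCK-8S (pIC50). Values are ±0.3 log units unless stated otherwise.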
# [4] = target: T2, Cholecystokinin receptor type A (Homo sapiens, UniProt P32238); assay: Binding affinity to CCK1 receptor
# T2 sequence (P32238 whole entry): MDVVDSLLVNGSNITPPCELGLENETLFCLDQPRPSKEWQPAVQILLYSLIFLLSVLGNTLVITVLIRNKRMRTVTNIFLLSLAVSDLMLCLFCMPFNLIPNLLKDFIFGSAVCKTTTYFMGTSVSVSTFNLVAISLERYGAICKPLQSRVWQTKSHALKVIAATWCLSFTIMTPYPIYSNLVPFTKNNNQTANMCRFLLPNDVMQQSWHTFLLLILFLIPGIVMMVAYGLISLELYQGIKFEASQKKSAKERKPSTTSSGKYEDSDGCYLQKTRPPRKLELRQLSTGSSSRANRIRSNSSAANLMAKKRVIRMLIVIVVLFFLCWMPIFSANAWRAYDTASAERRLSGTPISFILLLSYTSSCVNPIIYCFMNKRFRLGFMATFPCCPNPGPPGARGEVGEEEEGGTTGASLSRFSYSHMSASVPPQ
Compound,remaining at 0.5 h [1],remaining at 0.5 h [2],Ki [3],Ki [4]
Cc1c(S(=O)(=O)Nc2cc(Br)ccc2C(=O)N2CCCCC2)cnn1-c1ccccc1,85%,30%,7.94 µM,
CSc1nccc(-c2ccc(S(=O)(=O)Nc3cc(Br)ccc3C(=O)N3CCCCC3)s2)n1,63%,39%,3.16 µM,
O=C(c1ccc(Br)cc1NS(=O)(=O)c1ccc2nsnc2c1)N1CCCCC1,13%,23%,5.01 µM,
COC(=O)c1c(C)oc(C)c1S(=O)(=O)Nc1cc(Br)ccc1C(=O)N1CCCCC1,0%,11%,0.501 µM,
O=C(c1ccc(Br)cc1NS(=O)(=O)c1ccc(C(F)(F)F)cc1Cl)N1CCCCC1,44%,49%,0.631 µM,
O=C(c1ccc(Br)cc1NS(=O)(=O)c1sc(Cl)cc1Br)N1CCCCC1,2%,68%,0.794 µM,
O=C(c1ccc(Br)cc1NS(=O)(=O)c1c(Cl)nc2sccn12)N1CCCCC1,7%,100%,1.58 µM,
COC(=O)c1cc(S(=O)(=O)Nc2cc(Br)ccc2C(=O)N2CCCCC2)oc1C,10%,100%,5.01 µM,
COC(=O)c1sc(C(F)(F)F)c(-c2ccccc2)c1S(=O)(=O)Nc1cc(Br)ccc1C(=O)N1CCCCC1,0%,0%,7.94 µM,
Cc1ccc(S(=O)(=O)Nc2cc(Br)ccc2C(=O)N2CCCCC2)cc1[N+](=O)[O-],3%,25%,2 µM,
COC(=O)c1csc(S(=O)(=O)Nc2cc(Br)ccc2C(=O)N2CCCCC2)c1OC,0%,0%,5.01 µM,
N#Cc1cccc(S(=O)(=O)Nc2cc(Br)ccc2C(=O)N2CCCCC2)c1,7%,100%,5.01 µM,
COC(=O)c1sccc1S(=O)(=O)Nc1cc(Br)ccc1C(=O)N1CCCCC1,3%,37%,1.58 µM,
O=C(c1ccc(Br)cc1NS(=O)(=O)c1ccc2c(c1)OCCCO2)N1CCCCC1,41%,9%,2.51 µM,
O=C(c1ccc(Br)cc1NS(=O)(=O)c1cccc2nsnc12)N1CCCCC1,0%,29%,,
O=C(c1ccc(Br)cc1NS(=O)(=O)c1c(F)cccc1F)N1CCCCC1,77%,78%,0.501 µM,
O=C(c1cc(Cl)ccc1NS(=O)(=O)c1cccc2nsnc12)N1CCCCC1,,,,> 10 µM
Cc1nc(-c2ccc(S(=O)(=O)Nc3cc(Br)ccc3C(=O)N3CCCCC3)s2)cs1,5%,47%,3.98 µM,
Cc1nnc(-c2cccc(S(=O)(=O)Nc3cc(Br)ccc3C(=O)N3CCCCC3)c2)o1,0%,66%,7.94 µM,
O=C(c1ccc(Br)cc1NS(=O)(=O)c1csc2ccccc12)N1CCCCC1,23%,19%,3.16 µM,
O=C(NCc1ccc(S(=O)(=O)Nc2cc(Br)ccc2C(=O)N2CCCCC2)s1)c1ccccc1,0%,0%,6.31 µM,
O=C(c1ccc(Br)cc1NS(=O)(=O)c1ccc(-c2cc(C(F)(F)F)on2)s1)N1CCCCC1,89%,87%,5.01 µM,
